Measured values from article PMC5091660 (Journal of medicinal chemistry, 2016).
Entries after “also recorded” stand apart in the source; their conditions may differ.

Experiments:
[1] = molecular target: T1, S1P1 (Homo sapiens, UniProt P21453); experiment: competitive [^32P]S1P binding assay, S1P1; settings: for IC50: S1P1 IC50, competition with [^32P]S1P, cell membranes expressing recombinant human S1P1; for decrease in S1P1 binding affinity relative to 28c: head group change of 28c
[2] = molecular target: T1, S1P1; experiment: in vitro functional assay; assay type: cell-based
Method in brief: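 S1P1-TANGO-U2OS cells at 312,500 cells/mL in unsupplemented Freestyle Expression Medium were grown 48 h at 37 °C, 5% CO2. Test compound in DMSO was added (controls 0.5% DMSO final), then incubated 5 h at 37 °C. LiveBLAzer FRET substrate mix with 10 mM probenecid was added for 2 h at r.t. in the dark. Read-out: excitation 405 nm, emission 460 and 535 nm.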

[3] = molecular target: recombinant human S1P2 (Homo sapiens, UniProt O95136); experiment: competitive [^32P]S1P binding assay, S1P2
Chain of recombinant human S1P2 (O95136 whole entry): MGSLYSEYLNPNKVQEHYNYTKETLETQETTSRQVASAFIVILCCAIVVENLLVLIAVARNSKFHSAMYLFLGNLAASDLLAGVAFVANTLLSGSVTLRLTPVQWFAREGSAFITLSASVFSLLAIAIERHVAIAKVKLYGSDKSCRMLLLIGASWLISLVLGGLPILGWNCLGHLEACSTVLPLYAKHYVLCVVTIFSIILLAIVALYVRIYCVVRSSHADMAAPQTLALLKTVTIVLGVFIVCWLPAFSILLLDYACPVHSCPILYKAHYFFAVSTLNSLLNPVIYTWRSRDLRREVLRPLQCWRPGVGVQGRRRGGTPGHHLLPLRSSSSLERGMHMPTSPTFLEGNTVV

[4] = molecular target: recombinant human S1P3 (Homo sapiens, UniProt Q99500); experiment: competitive [^32P]S1P binding assay, S1P3
Chain of recombinant human S1P3 (Q99500 whole entry): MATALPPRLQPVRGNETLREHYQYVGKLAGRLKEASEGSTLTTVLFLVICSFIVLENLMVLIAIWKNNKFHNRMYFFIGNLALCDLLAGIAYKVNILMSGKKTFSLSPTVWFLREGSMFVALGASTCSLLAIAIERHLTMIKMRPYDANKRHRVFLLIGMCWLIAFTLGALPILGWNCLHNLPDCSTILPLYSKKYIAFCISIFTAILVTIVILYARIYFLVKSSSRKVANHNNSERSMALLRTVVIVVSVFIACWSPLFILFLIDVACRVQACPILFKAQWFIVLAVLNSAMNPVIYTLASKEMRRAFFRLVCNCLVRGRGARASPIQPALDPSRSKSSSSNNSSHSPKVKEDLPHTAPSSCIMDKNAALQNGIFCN

[5] = tested on: liver of LPS-treated mice; experiment: [^15O]water microPET study of liver blood flow in LPS-treated and sham mice; assay type: in vivo, C57BL/6 mice; settings: 10 min scan after bolus injection via tail vein
Method in brief: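 Adult male C57BL/6 mice (18–23 g) were pretreated ~24 h earlier with saline or LPS and kept under 2–3% isoflurane via nose cone on an Inveon PET/CT. After a transmission scan and CT, they received a bolus of [15O]water (30–55 MBq) by tail vein, followed by a 10 min dynamic scan, ~30 min before the 18F scan. Liver activity was expressed as SUV.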

[6] = tested on: liver of LPS-treated mice; experiment: acute biodistribution in LPS-treated and sham mice; assay type: in vivo, C57BL/6 mice; settings: n = 4 per group
Method in brief: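 About 24 h after sham or LPS treatment, mice received the 18F-labelled test compound (~20 μCi, 0.74 MBq, in 10% ethanol/saline) by tail vein. A separate set received [99mTc]mebrofenin (~4 μCi, 148 KBq) under 2–3% isoflurane/oxygen. Mice were euthanized at 30 or 60 min (n = 4 per group per tracer). Tissues were weighed and gamma-counted against a dilution of the injectate.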

T1 sequence (P21453 whole entry): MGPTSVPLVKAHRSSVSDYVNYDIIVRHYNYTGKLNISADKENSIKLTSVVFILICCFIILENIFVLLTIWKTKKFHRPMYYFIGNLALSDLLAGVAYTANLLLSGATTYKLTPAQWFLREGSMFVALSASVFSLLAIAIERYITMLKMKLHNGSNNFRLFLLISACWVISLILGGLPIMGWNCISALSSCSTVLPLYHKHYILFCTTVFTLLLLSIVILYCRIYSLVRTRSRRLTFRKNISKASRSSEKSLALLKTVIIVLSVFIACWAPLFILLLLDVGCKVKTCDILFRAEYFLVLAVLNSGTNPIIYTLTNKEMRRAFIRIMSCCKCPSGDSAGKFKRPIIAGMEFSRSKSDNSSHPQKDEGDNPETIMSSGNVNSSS

`O=C(O)C1CN(Cc2ccc3oc(-c4ccc(OCCF)c(C(F)(F)F)c4)nc3c2)C1` [Compound 15b, 1-((2-(4-(2-Fluoroethoxy)-3-(trifluoromethyl)phenyl)benzo[d]-oxazol-5-yl)methyl)azetidine-3-carboxylic Acid] was tested, and the IC50 [1] was 76.4 ± 21.6 nM.

Work on `O=C(O)c1ccc(-c2ccc3oc(-c4ccc(-c5ccc(F)nc5)c(C(F)(F)F)c4)nc3c2)s1` [Compound 16, 5-(2-(4-(6-Fluoropyridin-3-yl)-3-(trifluoromethyl)phenyl)benzo-[d]oxazol-5-yl)thiophene-2-carboxylic Acid] yielded an EC50 [2] of 2.99 nM and an IC50 [1] of 334 ± 59 nM.

`O=C(O)C1CCN(c2ccc3oc(-c4ccc(-c5ccc(F)cc5)c(C(F)(F)F)c4)nc3c2)CC1` [Compound 18a, 1-(2-(4′-Fluoro-2-(trifluoromethyl)-[1,1′-biphenyl]-4-yl)benzo[d]-oxazol-5-yl)piperidine-4-carboxylic Acid] was tested, and the EC50 [2] was 0.76 nM.

For `O=C(O)C1CCN(c2ccc3oc(-c4ccc(-c5ccccc5OCCF)c(C(F)(F)F)c4)nc3c2)CC1` [Compound 18b, 1-(2-(2′-(2-Fluoroethoxy)-2-(trifluoromethyl)-[1,1′-biphenyl]-4-yl)benzo[d]oxazol-5-yl)piperidine-4-carboxylic Acid], the EC50 [2] was 3.04 nM.

Molecule `O=C(O)C1CCN(c2ccc3oc(-c4ccc(-c5ccc(OCCF)cc5)c(C(F)(F)F)c4)nc3c2)CC1` [Compound 18c, 1-(2-(4′-(2-Fluoroethoxy)-2-(trifluoromethyl)-[1,1′-biphenyl]-4-yl)benzo[d]oxazol-5-yl)piperidine-4-carboxylic Acid] has an EC50 [2] of 11.1 nM.

Work on `O=C(O)C1CCN(c2ccc3oc(-c4ccc(-c5ccc(C(F)(F)F)cc5)c(C(F)(F)F)c4)nc3c2)CC1` [Compound 18d, 1-(2-(2,4′-Bis(trifluoromethyl)-[1,1′-biphenyl]-4-yl)benzo[d]-oxazol-5-yl)piperidine-4-carboxylic Acid] yielded an EC50 [2] of 4.47 nM and an IC50 [1] of 498 ± 335 nM.

In the case of `COc1cccc(-c2ccc(-c3nc4cc(N5CCC(C(=O)O)CC5)ccc4o3)cc2C(F)(F)F)c1` [Compound 18e, 1-(2-(3′-Methoxy-2-(trifluoromethyl)-[1,1′-biphenyl]-4-yl)benzo-[d]oxazol-5-yl)piperidine-4-carboxylic Acid], the EC50 [2] is reported as 4.9 nM.

With `CCOc1ccc(-c2nc(-c3ccc(CN4CC(C(=O)O)C4)cc3)no2)cc1` [Compound 28a, 1-(4-(5-(4-Ethoxyphenyl)-1,2,4-oxadiazol-3-yl)benzyl)azetidine-3-carboxylic Acid] the IC50 [3] was > 1000 nM.

For `O=C(O)C1CN(Cc2ccc(-c3noc(-c4ccc(OCCF)cc4)n3)cc2)C1` [Compound 28b, 1-(4-(5-(4-(2-Fluoroethoxy)phenyl)-1,2,4-oxadiazol-3-yl)benzyl)-azetidine-3-carboxylic Acid], the IC50 [4] was > 1000 nM and the IC50 [3] was > 1000 nM.

`O=C(O)C1CN(Cc2ccc(-c3noc(-c4ccc(OCCF)c(C(F)(F)F)c4)n3)cc2)C1` [Compound 28c, 1-(4-(5-(4-(2-Fluoroethoxy)-3-(trifluoromethyl)phenyl)-1,2,4-oxadiazol-3-yl)benzyl)azetidine-3-carboxylic Acid] was tested, and the IC50 [4] was > 1000 nM and the IC50 [3] was > 1000 nM.

For `O=C(O)C1CCN(Cc2ccc(-c3noc(-c4ccc(OCCF)c(C(F)(F)F)c4)n3)cc2)CC1` [Compound 28d, 1-(4-(5-(4-(2-Fluoroethoxy)-3-(trifluoromethyl)phenyl)-1,2,4-oxadiazol-3-yl)benzyl)piperidine-4-carboxylic Acid], the IC50 [4] was > 1000 nM, the IC50 [3] was > 1000 nM and the “decrease in S1P1 binding affinity relative to 28c” value [1] was 20 fold.

`FCCOc1ccc(-c2nc(-c3ccc(CNCc4nnn[nH]4)cc3)no2)cc1C(F)(F)F` [Compound 28e, N-((1H-Tetrazol-5-yl)methyl)-1-(4-(5-(4-(2-fluoroethoxy)-3-(trifluoromethyl)phenyl)-1,2,4-oxadiazol-3-yl)phenyl)methanamine] was tested, and the “decrease in S1P1 binding affinity relative to 28c” value [1] was “over 100 fold”.

`COc1ccc(-c2nc(-c3ccc(CN4CC(C(=O)O)C4)cc3)no2)cc1C(F)(F)F` [Compound 28f, 1-(4-(5-(4-Methoxy-3-(trifluoromethyl)phenyl)-1,2,4-oxadiazol-3-yl)benzyl)azetidine-3-carboxylic Acid] was tested, and the IC50 [1] was > 100 nM.

For `[15OH2]` [[^15O]water], the “liver uptake (TAC) in LPS-treated mice compared to sham mice” value [5] was “no difference; also recorded: no significant change”.

“[^99mTc]-N-(3-bromo-2,4,6-trimethyacetanilide) iminodiacetic acid [[^99mTc]mebrofenin]” was tested, and the “liver uptake in LPS-treated mice compared with sham mice” value ([6]; 30 min postinjection) was “increased” and the “liver uptake in LPS-treated mice compared with sham mice” value ([6]; 60 min postinjection) was “absence of a significant difference; also recorded: no significant difference”.
